For data set [1], the system named is Plasma. Description: Antithrombotic activity in New Zealand white rabbit platelet-poor plasma assessed as increase of thrombin time at 100 uM after 3 mins (reference value: 20.25 +/- 1.02 seconds). It is filed as functional, Oryctolagus cuniculus. The essentials: (§1)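 Citrated blood (3.8% citrate, 1:9) spun 3000 rpm for 10 min to give platelet-poor plasma. Compounds dissolved in 80% ethanol at 100 μM. Kit assays run on a coagulometer at 37 °C with 3 min incubations. TT: plasma, then thrombin plus sample. PT: plasma, then thromboplastin plus sample. APTT: sample, plasma and activator. FIB: plasma, FIB reagent and sample. Mean ± S.D., n = 4.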

Data set [2] relates to Plasma. Kind of data set: Antithrombotic activity in New Zealand white rabbit platelet-poor plasma assessed as increase of prothrombin time at 100 uM after 3 mins (reference value: 4.99 +/- 0.18 seconds). It is filed as functional, Oryctolagus cuniculus. A digest of the protocol: as §1
The subject of data set [3] is Plasma. Kind of data set: Antithrombotic activity in New Zealand white rabbit platelet-poor plasma assessed as increase of activated partial thromboplastin time at 100 uM after 3 mins (reference value: 30.58 +/- 1.55 seconds). It is filed as functional, Oryctolagus cuniculus. The essentials:
as §1

A short description of data set [4]: Antioxidant activity assessed as DPPH radical scavenging activity after 30 mins. It is filed as physicochemical. A digest of the protocol: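 Sample in DMSO at 5–500 μM mixed 1:1 with 0.2 mM DPPH in ethanol; DMSO control. Reaction 30 min at 25 °C, absorbance at 517 nm. Scavenging % = [1 − (A1 − A2)/A0] × 100, with a no-DPPH sample blank. IC50 = concentration giving 50% loss of DPPH radical.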
In general terms: Loss of DPPH colour is used to gauge radical scavenging.

A short description of data set [5]: Antioxidant activity in rat PC12 cells assessed as inhibition of H2O2-induced cytotoxicity at 50 uM after 4 hrs by MTT assay. It is filed as functional. Conditions: PC-12, 4 h. The essentials: (§2)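 PC12 cells seeded at 5×10^4 cells/ml and cultured 24 h at 37 °C, 5% CO2. The model group got 400 µM H2O2 for 1 h before drug at 25 or 50 µM; the control group got serum-free DMEM. Five wells per group. MTT 4 h at 37 °C, formazan dissolved in DMSO, absorbance read at 517 nm; inhibiting rate of H2O2 cytotoxicity calculated from absorbance.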
On the technique in general: Tetrazolium dyes change colour on reduction, which living cells bring about.

Data set [6] can be described thus: Antioxidant activity in rat PC12 cells assessed as inhibition of H2O2-induced cytotoxicity at 25 uM after 4 hrs by MTT assay. It is filed as functional. Conditions: PC-12, 4 h. A digest of the protocol: as §2
Data set [7] can be described thus: Aqueous solubility of the compound in water after 1 hr by UV-vis spectrophotometer analysis. It is filed as physicochemical. A digest of the protocol:
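Standard curves from methanol solutions at 0.1–10 µg/ml, UV read at 334 nm. Compound (150 µg) dissolved in 10 ml water by ultrasound for 1 h at room temperature, left 30 min, centrifuged. Supernatant measured by UV scan and solubility read from the standard curve.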

Data set [8] in a line: N-octanol/0.1 M HCl partition coefficient, log P of the compound after 5 hrs by spectrophotometric analysis. It is filed as physicochemical. A digest of the protocol:
(§3)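 Shake-flask method. Stock (10 µg/ml) diluted into buffer (0.1 mol/L HCl, 0.15 mol/L NaCl or 0.15 mol/L NaHCO3) and mixed with an equal volume of mutually saturated n-octanol, protected from light. Vortexed 3 min, then shaken 5 h at 25 °C. Both phases read at 334 nm; logP = log([C]octanol/[C]aqueous).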

The nature of data set [9]: N-octanol/0.15 M NaCl partition coefficient, log P of the compound after 5 hrs by spectrophotometric analysis. It is filed as physicochemical. The essentials:
as §3

Data set [10] is described as follows: N-octanol/0.15 M NaHCO3 partition coefficient, log P of the compound after 5 hrs by spectrophotometric analysis. It is filed as physicochemical. The essentials:
as §3

Data set [11] relates to Plasma. Kind of data set: Antithrombotic activity in New Zealand white rabbit platelet-poor plasma assessed as reduction of fibrinogen at 100 uM after 3 mins (reference value: 7.02+/- 0.16 g/L).

Molecules are shown by their SMILES. ≈ marks a conversion by molar mass, not a printed value.

With `COc1c(O)c(O)cc2oc(-c3ccc(O)cc3)cc(=O)c12`, the TT with Plasma [1] is reported as 22.6 s. Further, in the data set with Plasma [2], the PT came to 6.65 s. Further, the APTT with Plasma [3] is on record as 30.53 s. Besides, the IC50 in data set [4] was found to be 28.9 µM. Besides, in [5], the inhibition at 50 µM came to 81.4%. Further, in data set [6], the inhibition at 25 µM is 54.4%. Also, the solubility at 1 h in data set [7] was determined as 5.72 µg/mL (≈ 19 µM). Also, the values for the logP at 5 h in data set [8], in [9] and in data set [10] were 1.55, 1.47 and 0.892, respectively. In the data set with Plasma [11], the Activity was 5.58 g/L.
`COc1ccc(-c2cc(=O)c3c(O)c(OC)c(OC)cc3o2)cc1` [SALVIGENIN]: in the data set with Plasma [1], the TT was 29.03 s. Moreover, the PT in the data set on Plasma [2] is on record as 6.75 s. In the data set with Plasma [3], the APTT amounted to 36 s. Further, in data set [4], the half-inhibitory concentration (IC50) was determined as 463 µM. In data set [5], the inhibition at 50 µM is 20.4%. Besides, the inhibition at 25 µM in [6] amounted to 11.1%. For the same compound, the concentration in solution in [7] (solubility at 1 h) was 0.31 µg/mL (≈ 0.944 µM). Moreover, the logP at 5 h was 2.64 in data set [8], 2.55 in data set [9] and 2.27 in [10]. For the same compound, the Activity in the data set on Plasma [11] stood at 5.96 g/L.
Consider `COc1ccc(-c2cc(=O)c3c(O)c(OC)c(O)cc3o2)cc1` [PECTOLINARIGENIN], for which the TT in the data set with Plasma [1] stood at 27.45 s. For the same compound, the PT with Plasma [2] was 6.53 s. Also, the APTT with Plasma [3] stood at 30.48 s. Further, the IC50 in data set [4] amounted to 170 µM. Further, in [5], the inhibition at 50 µM was determined as 68.1%. Also, the inhibition at 25 µM in data set [6] stood at 44.2%. In addition, in data set [7], the concentration in solution (solubility at 1 h) was 1.36 µg/mL (≈ 4.33 µM). For the same compound, the logP at 5 h in data set [8] was found to be 2.14; in [9], 2.09; in data set [10], 1.86. In addition, the Activity in the data set with Plasma [11] is listed as 5.92 g/L.
For the compound `O=C(O)[C@H]1O[C@@H](Oc2cc3oc(-c4ccc(O)cc4)cc(=O)c3c(O)c2O)[C@H](O)[C@@H](O)[C@@H]1O` [SCUTELLARIN], in the data set with Plasma [1], the TT is 23.08 s. Also, in the data set on Plasma [2], the PT turned out to be 6.28 s. Besides, in the data set with Plasma [3], the APTT stood at 34.18 s. Also, in data set [4], the IC50 came to 27.9 µM. Further, the inhibition at 50 µM in data set [5] came to 79.2%. Also, the inhibition at 25 µM in [6] came out at 53.1%. For the same compound, the logP at 5 h is 0.592 in data set [8], 0.365 in data set [9] and -0.0513 in [10]. Moreover, in the data set on Plasma [11], the Activity is 6.13 g/L.
In the case of `COc1cc2oc(-c3ccc(O)cc3)cc(=O)c2c(O)c1O`, the TT in the data set on Plasma [1] came to 25.48 s. Besides, in the data set with Plasma [2], the PT is 6.55 s. Also, the APTT in the data set with Plasma [3] is listed as 34.49 s. Besides, in [4], the IC50 amounted to 30.2 µM. Moreover, the inhibition at 50 µM in data set [5] is 82.3%. In addition, the inhibition at 25 µM in [6] came to 56.2%. The compound also yielded a solubility at 1 h in data set [7] of 4.56 µg/mL (≈ 15.2 µM). Besides, the values for the logP at 5 h in data set [8], in data set [9] and in data set [10] were 1.59, 1.54 and 1.03, respectively. Besides, in the data set on Plasma [11], the Activity is given as 5.74 g/L.
In the case of `COc1ccc(-c2cc(=O)c3c(O)c(O)c(O)cc3o2)cc1`, the TT in the data set with Plasma [1] turned out to be 24.98 s. The PT with Plasma [2] was determined as 6.4 s. Also, in the data set on Plasma [3], the APTT stood at 31.53 s. Further, the IC50 in data set [4] came to 25.3 µM. In data set [5], the inhibition at 50 µM was 89.4%. Moreover, the inhibition at 25 µM in [6] amounted to 63.3%. Further, the concentration in solution in data set [7] (solubility at 1 h) came to 6.31 µg/mL (≈ 21 µM). Also, the logP at 5 h in data set [8] is 1.65; in data set [9] it was 1.41; in [10] it was 0.785. In the data set with Plasma [11], the Activity worked out at 5.67 g/L.
Consider `COc1c(O)cc2oc(-c3ccc(O)cc3)cc(=O)c2c1O` [HISPIDULIN], for which the TT in the data set on Plasma [1] is reported as 25.96 s. In the data set with Plasma [2], the PT stood at 6.25 s. The APTT in the data set with Plasma [3] turned out to be 33.1 s. Moreover, the IC50 in data set [4] was 23.7 µM. Moreover, in data set [5], the inhibition at 50 µM is 88%. Besides, in data set [6], the inhibition at 25 µM turned out to be 62.4%. In data set [7], this compound showed a solubility at 1 h of 4.27 µg/mL (≈ 14.2 µM). In addition, the logP at 5 h in [8] was 1.77; in [9], 1.68; in data set [10], 1.02. For the same compound, in the data set on Plasma [11], the Activity worked out at 5.38 g/L.
For `COc1ccc(-c2cc(=O)c3c(O)c(O)c(OC)cc3o2)cc1` [LADANEIN], the TT in the data set on Plasma [1] turned out to be 23.33 s. Moreover, the PT in the data set on Plasma [2] is listed as 6.93 s. Moreover, in the data set on Plasma [3], the APTT is recorded as 38.28 s. For the same compound, the IC50 in [4] amounted to 159 µM. For the same compound, the inhibition at 50 µM in [5] turned out to be 74.3%. For the same compound, in data set [6], the inhibition at 25 µM was determined as 48.2%. In addition, the solubility at 1 h in [7] turned out to be 3.2 µg/mL (≈ 10.2 µM). The figures for the logP at 5 h in data set [8], in data set [9] and in data set [10] were 1.94, 1.79 and 1.4, respectively. The Activity in the data set on Plasma [11] is reported as 5.94 g/L.
Turning to `O=c1cc(-c2ccc(O)cc2)oc2cc(O)c(O)c(O)c12` [SCUTELLAREIN], in the data set with Plasma [1], the TT is recorded as 24.4 s. Further, the PT in the data set with Plasma [2] is listed as 5.93 s. The APTT in the data set on Plasma [3] is reported as 36.65 s. For the same compound, the IC50 in data set [4] worked out at 22.6 µM. Further, the inhibition at 50 µM in data set [5] stood at 91.2%. For the same compound, in [6], the inhibition at 25 µM came to 64.6%. In addition, the figures for the logP at 5 h in data set [8], in [9] and in data set [10] were 0.892, 0.772 and 0.48, respectively. In the data set on Plasma [11], the Activity is given as 6.84 g/L.
As to `COc1cc2oc(-c3ccc(O)cc3)cc(=O)c2c(O)c1OC` [CIRSIMARITIN], the TT with Plasma [1] amounted to 25.1 s. The PT with Plasma [2] came to 6.95 s. For the same compound, the APTT in the data set on Plasma [3] came out at 39.42 s. For the same compound, the IC50 in data set [4] was found to be 190 µM. Besides, the inhibition at 50 µM in data set [5] was 76.1%. Further, the inhibition at 25 µM in data set [6] amounted to 52.2%. Also, the solubility at 1 h in [7] is 1.53 µg/mL (≈ 4.87 µM). In addition, the logP at 5 h in data set [8] is 2.19; in [9], 2.14; in [10] it was 1.81. Moreover, in the data set with Plasma [11], the Activity was 5.65 g/L.

The term IC50 denotes the concentration needed to halve the response being measured. For orientation: inhibition means the share of the control response that was lost under treatment. For orientation: solubility means the concentration that dissolves in the medium under given conditions. A word on the logP: it is a log measure of how a compound divides between an organic and an aqueous phase. Read a high logP as higher lipophilicity.

Values taken from ChEMBL document CHEMBL3739414, “Synthesis and biological evaluation of methylated scutellarein analogs based on metabolic mechanism of scutellarin in vivo” (Eur J Med Chem, 2015).
